Calls of active or inactive are those of the source. The calls are words filed in the database; no cut-off is given here.
Legend:
Mus musculus [1] = test: Antidiabetic activity in C57BL/KsJ db/db mouse assessed as reduction of blood glucose level at 50 mg/kg, po administered for 6 weeks measured on first week; format: functional
Summary of the method: (§1)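 C57BL/KsJ db/db mice, 6-8 weeks old, one-week adaptation, n = 10 per group, chow and water ad libitum. Compound suspended in 0.5% CMC-Na with 2% tween-80, given orally once daily for six weeks (about 0.2 mL/20 g). Vehicle-treated db/db model group. Blood glucose read weekly by glucometer.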

Mus musculus [2] = test: Antidyslipidemic activity in C57BL/KsJ db/db mouse assessed as reduction of triglycerides level in blood at 50 mg/kg, po administered for 6 weeks measured on 2nd week (reference value: 1.08 +/- 0.07 mmol/l); format: functional
Mus musculus [3] = test: Antidyslipidemic activity in C57BL/KsJ db/db mouse assessed as reduction of total cholesterol level in blood at 50 mg/kg, po administered for 6 weeks (reference value: 3.3 +/- 0.5 mmol/l); format: functional
Mus musculus [4] = test: Antidyslipidemic activity in C57BL/KsJ db/db mouse assessed as reduction of triglycerides level in blood at 50 mg/kg, po administered for 6 weeks (reference value: 1.05 +/- 0.11 mmol/l); format: functional
Mus musculus [5] = test: Antidiabetic activity in C57BL/KsJ db/db mouse assessed as reduction of blood glucose level at 50 mg/kg, po administered for 6 weeks; format: functional; summary of the method: as §1
Mus musculus [6] = test: […] activity in C57BL/KsJ db/db mouse assessed as reduction of HbA1c level in blood at 50 mg/kg, po administered for 6 weeks (reference value: 2.65 +/- 0.40%); format: functional; design: scale not given: the % may be the effect or the level left
Summary of the method: (§2)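 db/db mice (C57BL/KsJ, 6-8 weeks, n = 10/group) given compound orally once daily for six weeks in 0.5% CMC-Na with 2% tween-80. Vehicle model group; db/dm mice as controls. At the end, overnight fast, then dosing; eyeball blood taken 1 h later into heparin tubes. HbA1c read by reagent kit. GSP measured in plasma by fructosamine method. Mean ± s.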

Mus musculus [7] = test: Antidyslipidemic activity in C57BL/KsJ db/db mouse assessed as reduction of total cholesterol level in blood at 50 mg/kg, po administered for 6 weeks measured on 2nd week (reference value: 3.5 +/- 0.2 mmol/l); format: functional
Mus musculus [8] = test: […] activity in C57BL/KsJ db/db mouse assessed as reduction of glycated serum protein level in blood at 50 mg/kg, po administered for 6 weeks (reference value: 1.62 +/- 0.27 mmol/l); format: functional; summary of the method: as §2
[9] = biological target: T1, Tyrosine-protein phosphatase non-receptor type 1 (Homo sapiens) (UniProt P18031); conditions: at 20 µg/mL
T1 sequence (whole entry): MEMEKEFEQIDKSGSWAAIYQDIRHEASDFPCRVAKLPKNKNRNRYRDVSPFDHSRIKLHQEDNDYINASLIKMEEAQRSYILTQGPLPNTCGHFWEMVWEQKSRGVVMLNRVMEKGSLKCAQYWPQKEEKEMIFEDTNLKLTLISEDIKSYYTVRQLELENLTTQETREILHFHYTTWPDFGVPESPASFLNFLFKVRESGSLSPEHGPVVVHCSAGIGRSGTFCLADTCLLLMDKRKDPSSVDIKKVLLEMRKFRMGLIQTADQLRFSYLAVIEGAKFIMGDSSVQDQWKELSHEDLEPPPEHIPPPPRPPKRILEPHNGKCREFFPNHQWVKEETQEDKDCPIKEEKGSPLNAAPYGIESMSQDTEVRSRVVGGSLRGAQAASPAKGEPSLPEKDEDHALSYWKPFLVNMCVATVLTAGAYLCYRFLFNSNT

[10] = biological target: T1, Tyrosine-protein phosphatase non-receptor type 1 (Homo sapiens); conditions: at 5 µg/mL
[11] = biological target: T2, Tyrosine-protein phosphatase non-receptor type 1 (Homo sapiens, UniProt P18031); test: Inhibition of human recombinant GST-tagged PTP1B using para-nitrophenyl phosphate as substrate after 2 mins
T2 sequence (P18031 whole entry): T1 sequence (whole entry)

Mus musculus [12] = test: Toxicity in C57BL/KsJ db/db mouse assessed as change in body weight at 25 to 50 mg/kg, po administered for 6 weeks; format: organism-based; design: dose 25-50 mg/kg, route oral; conditions: in vivo, 1008 h
Mus musculus [13] = test: Antidyslipidemic activity in po dosed C57BL/KsJ db/db mouse assessed as reduction of total cholesterol level in blood administered for 6 weeks; format: functional, organism-based
Mus musculus [14] = test: […] activity in C57BL/KsJ db/db mouse assessed as reduction of HbA1c level in blood at 25 mg/kg, po administered for 6 weeks (reference value: 2.65 +/- 0.40%); format: functional; design: scale not given: the % may be the effect or the level left; summary of the method: as §2
Mus musculus [15] = test: Antidyslipidemic activity in C57BL/KsJ db/db mouse assessed as reduction of triglycerides level in blood at 25 mg/kg, po administered for 6 weeks (reference value: 1.05 +/- 0.11 mmol/l); format: functional
Mus musculus [16] = test: Antidyslipidemic activity in C57BL/KsJ db/db mouse assessed as reduction of total cholesterol level in blood at 25 mg/kg, po administered for 6 weeks measured on 2nd week (reference value: 3.5 +/- 0.2 mmol/l); format: functional
Mus musculus [17] = test: […] activity in C57BL/KsJ db/db mouse assessed as reduction of glycated serum protein level in blood at 25 mg/kg, po administered for 6 weeks (reference value: 1.62 +/- 0.27 mmol/l); format: functional; summary of the method: as §2
Mus musculus [18] = test: Antidyslipidemic activity in C57BL/KsJ db/db mouse assessed as reduction of total cholesterol level in blood at 25 mg/kg, po administered for 6 weeks (reference value: 3.3 +/- 0.5 mmol/l); format: functional
Mus musculus [19] = test: Toxicity in C57BL/KsJ db/db mouse assessed as mortality at 25 to 50 mg/kg, po administered for 6 weeks; format: organism-based; design: dose 25-50 mg/kg, route oral; conditions: in vivo, 1008 h
Mus musculus [20] = test: Antidiabetic activity in C57BL/KsJ db/db mouse assessed as reduction of blood glucose level at 50 mg/kg, po administered for 6 weeks measured on 3rd week; format: functional; design: scale not given: the % may be the effect or the level left; summary of the method: as §1
Mus musculus [21] = test: Antidiabetic activity in C57BL/KsJ db/db mouse assessed as reduction of blood glucose level at 25 mg/kg, po administered for 6 weeks measured on 3rd week; format: functional; design: scale not given: the % may be the effect or the level left; summary of the method: as §1
Mus musculus [22] = test: Antidyslipidemic activity in C57BL/KsJ db/db mouse assessed as reduction of triglycerides level in blood at 25 mg/kg, po administered for 6 weeks measured on 2nd week (reference value: 1.08 +/- 0.07 mmol/l); format: functional
Mus musculus [23] = test: Antidiabetic activity in C57BL/KsJ db/db mouse assessed as reduction of food and water intake at 25 to 50 mg/kg, po administered for 6 weeks; format: functional, organism-based
Summary of the method: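 db/db mice (C57BL/KsJ, 6-8 weeks), n = 10 per group, dosed orally once daily for six weeks as a suspension in 0.5% CMC-Na plus 2% tween-80. Vehicle model group; db/dm mice as non-diabetic controls. Food intake recorded weekly.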

Mus musculus [24] = test: Antidyslipidemic activity in po dosed C57BL/KsJ db/db mouse assessed as reduction of triglycerides level in blood administered for 6 weeks; format: functional, organism-based

| Structure (SMILES) | inhibition [9] [%] | inhibition [10] [%] | further results |
| --- | --- | --- | --- |
| CN(CCOc1ccc(CC2SC(=O)NC2=O)cc1)c1ccccn1 (configuration not stated) [ROSIGLITAZONE] | – | – | Activity (Mus musculus [1]): 8.9 mmol/L; Activity (Mus musculus [2]): 1.06 mmol/L; Activity (Mus musculus [3]): 7.7 mmol/L; Activity (Mus musculus [4]): 1.29 mmol/L; Activity (Mus musculus [5]): 8 mmol/L; Activity (Mus musculus [6]): 2.56%; Activity (Mus musculus [7]): 6.5 mmol/L; Activity (Mus musculus [8]): 2.6 mmol/L |
| COc1cc(C)c(Cc2c(Br)c(Br)c(OC)c(OC)c2Br)c(Br)c1OC | 72.6 | 38.2 | – |
| COc1cc(Cc2c(CO)cc(OC)c(OC)c2Br)c(Br)c(Br)c1OC | 74.9 | 29.1 | – |
| COc1cc(C(=O)c2c(C)cc(OC)c(OC)c2Br)c(Br)c(Br)c1OC | 48.6 | – | – |
| CCOCc1cc(OC)c(OC)c(Br)c1C(=O)c1cc(OC)c(OC)c(Br)c1Br | 73.8 | 17.6 | – |
| COc1cc(C2OCc3cc(OC)c(OC)c(Br)c32)c(Br)c(Br)c1OC (configuration not stated) | 11.4 | – | – |
| CCCCOCc1cc(O)c(O)c(Br)c1Cc1cc(O)c(O)c(Br)c1Br | 64.6 | 27.2 | – |
| COc1cc(Cc2c(CO)cc(OC)c(OC)c2Br)cc(Br)c1OC | 5.62 | – | – |
| COc1cc(C(=O)c2c(C(=O)O)cc(OC)c(OC)c2Br)c(Br)c(Br)c1OC | 29.9 | – | – |
| COc1cc(C(=O)c2c(C)cc(OC)c(OC)c2Br)cc(Br)c1OC | 36.7 | – | – |
| Oc1cc(Cc2cc(Br)c(O)c(Br)c2Br)c(Br)c(Br)c1O | – | – | IC50 [11]: 2.42 µM |
| CCCOCc1cc(O)c(O)c(Br)c1Cc1cc(O)c(O)c(Br)c1Br | 86.2 | 55.7 | – |
| CC(C)COCc1cc(O)c(O)c(Br)c1Cc1cc(O)c(O)c(Br)c1Br | 96.2 | 48.3 | Activity (Mus musculus [12]): Toxic; Activity (Mus musculus [2]): 1.35 mmol/L; Activity (Mus musculus [13]): Dose-dependent effect; Activity (Mus musculus [14]): 3.24%; Activity (Mus musculus [15]): 1.41 mmol/L; Activity (Mus musculus [16]): 7.7 mmol/L; Activity (Mus musculus [3]): 9.1 mmol/L; Activity (Mus musculus [17]): 3.29 mmol/L; Activity (Mus musculus [4]): 1.48 mmol/L; Activity (Mus musculus [18]): 8.5 mmol/L; Activity (Mus musculus [19]): Non-toxic; Activity (Mus musculus [20]): 36.4%; Activity (Mus musculus [21]): 32.7%; Activity (Mus musculus [6]): 3.03%; Activity (Mus musculus [22]): 1.16 mmol/L; Activity (Mus musculus [7]): 7.8 mmol/L; Activity (Mus musculus [23]): Active; Activity (Mus musculus [24]): Dose-dependent effect; Activity (Mus musculus [8]): 3 mmol/L |
| COc1cc(C2OC(=O)c3cc(OC)c(OC)c(Br)c32)c(Br)c(Br)c1OC (configuration not stated) | 10.6 | – | – |
| COCc1cc(OC)c(OC)c(Br)c1C(=O)c1cc(OC)c(OC)c(Br)c1Br | 61.8 | 17.7 | – |
| COC(=O)c1cc(OC)c(OC)c(Br)c1C(=O)c1cc(OC)c(OC)c(Br)c1Br | 55.3 | 23.8 | – |
| CCOCc1cc(O)c(O)c(Br)c1Cc1cc(O)c(O)c(Br)c1 | 50.6 | 17.3 | – |
| COCc1cc(O)c(O)c(Br)c1Cc1cc(O)c(O)c(Br)c1Br | 51.9 | 25.3 | – |
| COc1ccc(C(=O)c2c(C)cc(OC)c(OC)c2Br)cc1OC | 28.9 | – | – |
| COc1cc(Cc2c(C)cc(OC)c(OC)c2Br)c(Br)c(Br)c1OC | 87.5 | 43.1 | – |
| COc1c(Br)c(C)c(Cc2c(Br)c(Br)c(OC)c(OC)c2Br)c(Br)c1OC | 75.3 | 40.1 | – |
| Cc1cc(O)c(O)c(Br)c1Cc1cc(O)c(O)c(Br)c1Br | 53.4 | 32.1 | – |
| COc1cc(Cc2c(C)cc(OC)c(OC)c2Br)cc(Br)c1OC | 14.5 | – | – |
